Assay outcomes (PubChem)
Shown are actives, neighbours in structure and some others; about 1.2% of the full set was active somewhere.
procasp3 activ: activators of human procaspase-3 D3A mutant, primary screen, biochemical, absorbance, PC-3 D3A mutant, single concentration. Caspase-3 (Homo sapiens), P42574. recombinant procaspase-3 D3A, Ac-DEVD-pNA absorbance 405 nm. activation, % at 8.5 µM. hit rate 0.11% among 330,000;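 active = activation above the mean of all tested compounds plus 3 SD, cut at about 21% in these data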;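 note: 0% = DMSO alone and 100% = DMSO wells spiked with extra 5 µM PC-3 D3A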
Target sequence (P42574 whole entry D9A/D28A/D175A): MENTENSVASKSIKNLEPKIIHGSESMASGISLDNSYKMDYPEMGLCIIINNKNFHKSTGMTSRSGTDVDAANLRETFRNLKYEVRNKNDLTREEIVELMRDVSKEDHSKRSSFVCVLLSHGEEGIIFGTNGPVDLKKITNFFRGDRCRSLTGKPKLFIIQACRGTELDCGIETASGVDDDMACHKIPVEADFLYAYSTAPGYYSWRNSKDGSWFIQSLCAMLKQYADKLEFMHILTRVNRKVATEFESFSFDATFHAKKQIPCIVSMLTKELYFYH
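System: Procaspase-3 D3A mutant. Medium: Zinc-free 300 mM NaCl, 50 mM HEPES, 0.01% Triton X-100. Schedule: 1 h preincubation plus 2 h reaction at 25 °C. Measured by: 405 nm absorbance of p-nitroaniline, reads at 0 and 120 min. Read-out: percent activation relative to control range.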
MsrA inhibitor: bovine MsrA enzyme inhibitors, primary screen, biochemical, absorbance, HTS. inhibition, % at 15.5 µM. AID 651718, 2012. hit rate 0.75% among 360,000. Methionine sulfoxide reductase A (Bos taurus). purified bovine MsrA, absorbance read-out;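 note: 0% = vehicle wells with enzyme and 100% = reference inhibitor wells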
Bfl-1 A1 inh: caspase 3/7 activation in MEF A1-2A-BIM cells, primary screen, A1 inhibitor project, cell-based, luminescence, HTS. caspase activation, % (test concentration not listed). hit rate 0.066% among 330,000. AID 2462, 2010. Caspase-Glo 3/7 luminescence, 3 h; percent of clofoctol response, vehicle zero;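 active = over half of replicate activation scores above 10%, or exactly half above 10 with the replicate mean above 10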
procasp7 counter: procaspase-7 activators, primary screen, counter-screen for procaspase-3 activator project, biochemical, absorbance, HTS, human; Caspase-7 (Homo sapiens), P55210; recombinant procaspase-7, Ac-DEVD-pNA absorbance 405 nm; D23A/D198A/D206A triple mutant, cannot self-cleave; scale: DMSO 0, 5 µM enzyme 100; activation, % at 8.5 µM; hit rate 0.093% among 330,000; AID 463210, 2010;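 active = percent activation above the screen-wide mean plus 3 SD, cut at about 25% in these data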
Target sequence (P55210 whole entry D23A/D198A/D206A): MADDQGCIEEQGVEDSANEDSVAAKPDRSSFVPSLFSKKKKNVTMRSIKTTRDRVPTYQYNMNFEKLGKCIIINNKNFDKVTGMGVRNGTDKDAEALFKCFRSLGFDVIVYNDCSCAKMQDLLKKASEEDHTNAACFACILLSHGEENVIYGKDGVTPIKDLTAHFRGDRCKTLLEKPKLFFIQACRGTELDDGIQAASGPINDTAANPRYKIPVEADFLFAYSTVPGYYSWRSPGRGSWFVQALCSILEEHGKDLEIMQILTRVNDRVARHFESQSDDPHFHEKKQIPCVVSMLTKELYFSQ
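Detection: p-Nitroaniline absorbance at 405 nm, read at 0 and 120 min; system: Uncleavable procaspase-7 mutant enzyme; evaluation: % activation from two-timepoint absorbance difference, scaled to controls; times: 1 h enzyme–compound preincubation and 2 h substrate reaction, both 25 °C; buffer or medium: Zinc-free HEPES pH 7.4 with 300 mM NaCl, 0.01% Triton X-100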
MsrA act: bovine MsrA enzyme activators, primary screen, biochemical, absorbance, HTS; AID 602163, 2012; activation, % at 10.6 µM; hit rate 0.3% among 360,000; purified bovine MsrA, absorbance read-out; in the data active = activation above about 7.5%;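 note: 0% = vehicle and 100% = reference activator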
MsrA inh confirm: bovine MsrA inhibitors, retest, confirmation, biochemical, absorbance, HTS; shares compounds with MsrA inhibitor; purified bovine MsrA, absorbance read-out; inhibition, % at 15.5 µM; hit rate 41% among 2,300; AID 651822, 2012;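 note: coupled to thioredoxin reductase with NADPH and selenocystamine and DMSO as substrate; 0% = vehicle only and 100% = full effect of reference inhibitor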
* = called active by the depositor; x = no result given; ! = not confirmed by another sample. Cut-off read from the data, not from the text of the source, unless noted: active = inhibition above about 4.5%; inactive = the rest.

SMILES	procasp3 activ	MsrA inhibitor	Bfl-1 A1 inh	procasp7 counter	MsrA act	MsrA inh confirm
CN(C(=O)COC(=O)c1ccc(Cl)s1)C1(C#N)CCCCC1	x	-1.1	x	x	-12.1	x
O=Cc1c(-c2ccccc2)nc2ccccn12	6.2	13.3*	-1.0	6.6	-2.1	10.3*
COC1OC(COCc2ccccc2)C2OC(C)(C)OC2C1O (configuration not stated)	x	0.2	x	x	x	x
CCN1CCc2c(C#N)c(N3CCCCC3)nc(N3CCOCC3)c2C1	-1.1	4.8*	-0.2	-3.2	-5.6	1.8
COc1ccccc1NS(=O)(=O)c1ccc(N/N=C(\C)C(C)C)c([N+](=O)[O-])c1	-4.0	9.2*	0.6	2.7	x	3.9
CNc1cccc(-c2ccc(C(C)=O)s2)n1	x	1.5	x	x	-3.7	x
Cc1ccc(/C=C2/SC(=S)N(CCCC(=O)Nc3cc([N+](=O)[O-])ccc3O)C2=O)cc1	9.3	0.9	-0.1	-2.2	0.5	x
CCOC(=O)c1nnn(-c2nonc2N)c1CSc1ccccc1	2.9	0.7	0.7	-2.8	-4.8	x
COCC(C)NC(C(=O)Nc1cccc(C(C)=O)c1)c1ccccc1 (configuration not stated)	-5.9	-1.2	-0.1	-1.2	-4.5	x
COC(=O)[C@]12C[C@H](CC(=O)NCc3ccc(OC)c(OC)c3)C(=O)N(Cc3ccccc3)C1=C[C@H](C1CCCC1)O[C@@H]2C	x	0.0	x	x	x	x
CC(=O)Nc1ccc(NC(=O)/C=C/c2ccc3c(c2)OCO3)cc1	0.4	5.5*	-0.6	1.0	-4.7	4.3
Cc1cc(OC(C)C)c2c(-c3ccccc3)cc(=O)oc2c1	-0.4	25.9*	-1.0	-5.5	-6.2	21.5*
O=C(O)CCS(=O)(=O)c1nc(-c2cccs2)cc(C(F)(F)F)n1	5.5	3.2	-0.7	-6.1	-5.7	x
N#C[C@H](N)[C@H]1O[C@@H](n2ccc(=O)[nH]c2=O)[C@H](O)[C@@H]1O	x	1.1	x	x	x	x
Cc1ccc(C2=NS(=O)(=O)N(C)C(C(=O)N3CCCCC3)=C2)cc1	5.2	5.0*	1.1	10.8	-3.4	3.0
O=C(NN=Cc1ccc(F)cc1)C1CC1	x	0.0	x	x	-1.6	x
Cc1nn(-c2ccccc2)nc1C(=O)Nc1ccccc1C(=O)NCC1CC1	x	2.1	x	x	x	x
COc1cccc(C(=O)N[C@H](C(=O)N2CCC[C@H]2C(=O)NCCc2ccccc2Cl)C(C)C)c1	x	-0.5	x	x	x	x
O=C(CN1C(=O)S/C(=C\c2ccccc2)C1=O)Nc1cc([N+](=O)[O-])ccc1O	20.0	4.8*	2.0	-8.0	-3.6	4.6*
COc1cc([N+](=O)[O-])ccc1NC(=S)NNC(=O)c1ccc2c(c1)OCO2	-20.6	4.7*	-1.2	-17.1	1.7	3.0
COc1cc2c(cc1O)CC[n+]1cc3c(OC)c(OC)ccc3cc1-2	-1.8	5.2*	1.0	-2.8	-4.1	2.9
CC1CCC(C(C)C)C(OC(=O)COC(=O)c2ccc(=O)[nH]c2)C1 (configuration not stated)	-4.5	-1.6	0.1	7.2	-4.0	x
Cc1ccsc1/C=N\NC(=O)c1cc(C(C)(C)C)[nH]n1	-0.9	5.3*	-1.0	-0.8	-4.6	3.9
CC(C)(C)OC(=O)C[C@H]1C/C=C\C[C@H](CC(=O)NCCO)C(=O)N2CCC[C@@H]2COC1=O	-1.8	0.0	1.6	0.6	-1.8	x
CN(C)c1ccc(-c2nc3ccccc3c(=O)[nH]2)cc1	1.5	6.0*	-12.4	-7.5	-13.6	4.1
SMILES	procasp3 activ	MsrA inhibitor	Bfl-1 A1 inh	procasp7 counter	MsrA act	MsrA inh confirm
COC(=O)[C@]1(CC(C)C)NC=C(C(=O)c2ccccc2)[C@@H]1c1cccs1	x	0.7	x	x	x	x
CC1(C)CC(=O)C2=C(C1)Nc1ccccc1NC2c1cccnc1 (configuration not stated)	-4.7	5.4*	0.6	5.3	-12.5	3.9
CCOc1ccc2nc(N3C(=O)CNC3=S)sc2c1	-8.5	7.3*	-3.5	-7.8	-5.0	4.6*
Cc1cc(C)nc(NS(=O)(=O)c2ccc(N/C=C3\CCCC3=O)cc2)n1	4.0	5.2*	0.2	2.5	-8.1	5.5*
CN1c2ccsc2/C(=N/Nc2ccccc2)CS1(=O)=O	-16.7	5.3*	0.5	-4.7	-6.8	3.3
Cc1cc(C(=O)N/N=C/c2ccc[nH]2)no1	2.3	4.5	0.2	14.1	-9.0	x
CN(C)N=Nc1nc2c([nH]1)c(=O)n(C)c(=O)n2C	2.3	2.0	0.3	-2.5	-3.4	x
CCOC(=O)CSC1=NC(=O)/C(=C\c2ccc(Cl)cc2)S1	-3.7	5.2*	-3.0	-4.1	2.5	2.8
Cc1ccsc1/C=N/Nc1nc(=O)[nH]nc1C	2.1	5.3*	-6.5	18.1	-5.0	4.3
COc1cc(/C=N/NC2=NS(=O)(=O)c3ccccc32)cc(OC)c1OC	3.1	5.5*	-0.6	5.5	-4.3	4.6*
CSc1ccccc1NC(=O)CSc1cccc[n+]1[O-]	0.3	0.1	0.1	4.8	-8.0	x
N#C/C(=C/Nc1ccccc1)c1ccsc1	-2.3	4.8*	-0.3	7.9	-15.2	2.5
N#C/C(=C(\O)c1ccco1)c1ccccn1	4.2	5.1*	-1.0	-1.3	-4.0	2.0
COCc1cc(N2CCNC[C@@H]2C)ccc1N1C[C@@H](C)O[C@@H](C)C1	x	-0.7	x	x	x	x
O=C(CN1C(=O)S/C(=C\c2ccccc2)C1=O)NC1CCS(=O)(=O)C1 (configuration not stated)	-2.5	5.3*	-0.4	-0.1	-2.3	3.9
Cc1cc(C)nc(N/N=C/c2sccc2C)n1	5.8	5.3*	-2.7	5.0	-6.8	4.1
O=C(O)c1cccc(NC2=C(n3nnc4ccccc43)C(=O)c3ccccc3C2=O)c1	-5.3	32.5*	0.2	-0.3	0.2	28.1*
CN=Cc1nc(-c2ccccc2)oc1O	-6.7	9.9*	-3.6	-16.5	-11.6	7.3*
C=CCN=C1NC(c2ccc(Cl)cc2)C(C(=O)OC)=C(C)N1Cc1ccccc1C(F)(F)F (configuration not stated)	x	-1.1	x	x	x	x
O=C1CC(O)C(Cc2ccccc2)N1 (configuration not stated)	x	-0.1	x	x	x	x
COc1ccc(/C=N/NC(=S)Nc2ccccc2)cc1	-8.2	4.9*	0.2	-10.0	-8.4	3.7
CC(CC(=O)N1CCN(c2ccccc2)CC1)S(=O)(=O)c1ccc2c(c1)NC(=O)CO2 (configuration not stated)	-0.2	-0.6	0.0	-5.5	-9.2	x
O=S1(=O)N=C(N/N=C/C=C/c2ccccc2)c2ccccc21	-7.2	6.8*	0.3	2.7	-8.1	6.2*
